Bioassay records as filed in PubChem BioAssay.
SENP7 inh = SENP7 protease inhibitors, primary screen, biochemical, luminescence, uHTS; Sentrin-specific protease 7 (Homo sapiens), Q9BQF6; recombinant SENP7, Z-RLRGG-aminoluciferin luminescence, 40 min; inhibition, % at 5 µM; 330,000 tested, 1.5% active; AID 434973, 2010;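 active = inhibition above about 50% at the single test dose, limit read from the data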
SENP1 FRET inh = human SENP1 catalytic domain inhibitors, primary screen, biochemical, FRET, uHTS | inhibition, % at 10 µM | Sentrin-specific protease 1 (Homo sapiens), Q9P0U3 | 360,000 tested, 0.21% active | recombinant SENP1 catalytic domain, CyPet-SUMO1-YPet FRET cleavage;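 active = inhibition at least 30% at 10 µM, raw YFP signal under a set limit, fluorescence ratio 0.5 to 1.5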
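Assay system: hSENP1 catalytic domain, recombinant. Amount: SENP1 enzyme, 20 pM final. Schedule: 50 min reaction, RT, dark. Technique: FRET, CFP and YFP emission. Control set: no-enzyme wells low, DMSO-plus-enzyme wells high control.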
SENP8 block-1 = SENP8 protease inhibitors, primary screen, biochemical, luminescence | purified SENP8, Z-RLRGG-aminoluciferin cleavage | 330,000 tested, 1.2% active | inhibition, % at 10 µM; in the data active = inhibition above about 50%
Apaf-1 inh = inhibitors of human Apaf-1 apoptosome, primary screen, biochemical, DEVD-Rh110 fluorescence, uHTS; 330,000 tested, 0.71% active; inhibition, % at 20 µM; AID 489030, 2010; reconstituted apoptosome caspase-3 activity; Apoptotic protease-activating factor 1 (Homo sapiens), O14727; active = inhibition of at least 40% at 20 µM
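Material: cell-free apoptosome with Apaf-1, procaspase-3 and caspase-9; Buffer or medium: Hepes pH 7.5 with detergent and BSA; Reagent: cytochrome c trigger plus (Z-DEVD)2-Rh110 caspase-3 substrate; Times: compound with Apaf-1, dATP, procaspase-3 30 min, then 50 min reaction, room temperature; Technique: Rh110 fluorescence intensity.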
SENP6 block = SENP6 protease inhibitors, primary screen, biochemical, luminescence, uHTS. Sentrin-specific protease 6 (Homo sapiens), Q9GZR1. Recombinant SENP6 catalytic domain, aminoluciferin luminescence. inhibition, % at 10 µM. 330,000 tested, 1.8% active;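 active = inhibition above about 50% at the single tested dose, limit read from the data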
SENP8 block-2 = human SENP8 protease inhibitors, primary screen, biochemical, fluorescence, Nedd8 protein substrate, uHTS; Sentrin-specific protease 8 (Homo sapiens), Q96LD8; recombinant SENP8; inhibition, % at 20 µM; 360,000 tested, 0.64% active; in the data active = inhibition mostly above about 40%, no sharp cut-off; inactive = mostly below about 27%
SENP8 conf = SENP8 protease inhibitors, retest, confirmation, biochemical, luminescence, single concentration. shares compounds with SENP7 inh. Recombinant SENP8, Z-RLRGG-aminoluciferin luminescence, 60 min. inhibition, % at 12.5 µM. 6,200 tested, 40% active. AID 488912, 2010;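 active = mean inhibition across replicates above about 50%, limit read from the data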
SENP6 conf = SENP6 protease inhibitors, confirmation, biochemical, luminescence, single concentration | shares compounds with SENP7 inh | recombinant SENP6, Z-RLRGG-aminoluciferin luminescence | inhibition, % at 12.5 µM | 6,200 tested, 58% active
SENP7 confirm = SENP7 protease inhibitors, retest, confirmation, biochemical, luminescence, single concentration. recombinant SENP7, Z-RLRGG-aminoluciferin luminescence, 40 min. 6,200 tested, 69% active. inhibition, % at 12.5 µM. shares compounds with SENP7 inh
Casp3 select = caspase-3 protease inhibitors, confirmation, selectivity assay for SENP inhibitor project, biochemical, single concentration; AID 488918, 2010; 6,200 tested, 60% active; purified caspase-3, Z-DEVD-aminoluciferin luminescence, 60 min; shares compounds with SENP7 inh; inhibition, % at 12.5 µM;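 active = mean inhibition above about 50%, limit read from the data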
Luc interf = luminescence interference (SENP counter-screen); Pre-incubated SENP8/Z-RLRGG-aminoluciferin, luciferase luminescence interference; 6,200 tested, 39% active; AID 488919; inhibition, % at 12.5 µM; shares compounds with SENP7 inh;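 active = mean inhibition above about 50% when retested at one dose, limit read from the data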
Of the large screens only hits and unclear results are named; the others gave an inactive call (follow-up assays come after a bar, where shown). Most compounds without a hit are left out; they make up all but 2.9% or so of the library.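 Rule for the calls, unless noted: active = mean inhibition above about 50% in the one-dose retest (limit read from the data); inactive = the rest.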

Cc1cccc(-n2ccnc2SCC(=O)Nc2cccc(S(=O)(=O)NC3=NCCC3)c2)c1C	none
COc1ccc(OCC(O)COc2ccc(C(=O)O)cc2)cc1 (stereo unspecified)	none
CCC1OC(C)Cc2[nH][nH]c(=O)c21 (stereo unspecified)	none (no result: SENP7 inh, SENP8 block-1, Apaf-1 inh, SENP6 block)
C[C@H]1CN([C@@H](C)CO)S(=O)(=O)c2ccc(Br)cc2O[C@H]1CN(C)C(=O)Cc1ccccn1	none (no result: SENP7 inh, SENP8 block-1, Apaf-1 inh, SENP6 block)
O=C(CN1C(=O)NC2(CCCCCC2)C1=O)NCCc1ccccc1	none
CC(OC(=O)c1ccc([N+](=O)[O-])s1)C(=O)NC1CCCCC1C (stereo unspecified)	SENP8 block-1 54.9 | SENP8 conf inactive | SENP6 conf inactive | SENP7 confirm inactive | Casp3 select inactive | Luc interf inactive
C#CCOCCOCCOCCNc1nc(N2CCN(C(=O)[C@H](CCCCN)n3cc(CCCC)nn3)CC2)nc(N2CCN(C(=O)[C@H](CCCCN)n3cc(CCC(=O)O)nn3)CC2)n1	none
O=C(NCCN1CCC(n2c(=O)[nH]c3ccccc32)CC1)c1ccc(F)c(F)c1	none (no result: SENP7 inh, SENP8 block-1, Apaf-1 inh, SENP6 block)
Cc1ccc(C(=O)c2ccc([N+](=O)[O-])cc2)cc1	none
Cc1ccc(NS(=O)(=O)c2cccc(C(=O)NCC(c3ccco3)N3CCCCC3)c2)cc1 (stereo unspecified)	none
O=NN(CCF)C(=O)NC1CCS(=O)(=O)CC1	none (no result: SENP7 inh, SENP8 block-1, Apaf-1 inh, SENP6 block)
CSc1ccc(/C=N/NC(=O)c2cccc(O)c2)cc1	SENP7 inh 90.0, SENP8 block-1 75.0, SENP6 block 91.3 | SENP8 conf inactive | SENP6 conf 81.3 | SENP7 confirm 95.7 | Casp3 select 86.1 | Luc interf 83.1
O=C(O)c1ccc(/C=C/c2ccc3cccc(O)c3n2)cc1	SENP7 inh 98.4, SENP8 block-1 94.9, SENP6 block 95.0 | SENP8 conf 98.0 | SENP6 conf 98.6 | SENP7 confirm 101.9 | Casp3 select 96.8 | Luc interf 78.4
O=C(N/N=C/c1cccs1)c1n[nH]c2c1CCCC2	SENP7 inh 92, SENP8 block-1 84, SENP6 block 89 | SENP8 conf inactive | SENP6 conf 89 | SENP7 confirm 100 | Casp3 select 96 | Luc interf 54
CSc1nnc(NC(=O)c2ccc(S(=O)(=O)N(C)C)cc2)s1	SENP7 inh 51.0 | SENP8 conf inactive | SENP6 conf inactive | SENP7 confirm inactive | Casp3 select inactive | Luc interf inactive
CC(=O)Nc1cccc(NC(=O)C(=O)Nc2ccc3c(c2)N(C(=O)C2CC2)CCC3)c1	SENP7 inh 50, SENP6 block 59 | SENP8 conf inactive | SENP6 conf inactive | SENP7 confirm 75 | Casp3 select 65 | Luc interf inactive
c1ccc(-c2ccc(-c3nc(-c4ccccn4)no3)cc2)cc1	SENP7 inh 98.1, SENP8 block-1 96.8, SENP6 block 98.2 | SENP8 conf inactive | SENP6 conf 73.7 | SENP7 confirm 80.7 | Casp3 select 97.1 | Luc interf inactive
COc1ccc(/C(N)=N/OC(=O)c2ccc3c(c2)OCO3)cc1OC	SENP7 inh 84, SENP8 block-1 75, SENP6 block 83 | SENP8 conf inactive | SENP6 conf inactive | SENP7 confirm inactive | Casp3 select inactive | Luc interf inactive
COc1ccc(C2c3ccc(O)cc3Oc3ncn4nc(-c5ccccn5)nc4c32)cc1OC (stereo unspecified)	none
